The nature of the series: Toxicity liver stage against HepG2, at 10uM. The format is cell-based. Set-up: test concentration 10 uM, cell line HepG2-A16-CD81EGFP. The conditions noted are these: human, HepG2-A16-CD81EGFP cells; read-out: INHIBITION
In outline:
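Uninfected HepG2-A16-CD81EGFP cells, 3 × 10^3 per well, 1536-well, plated on prespotted compound at 10 μM final, parasite-free screening media added to match infected plates; puromycin 10 μM positive, DMSO 0.5% negative; run in parallel with 48 h PbLuc assay at 37 °C, 5% CO2; viability by CellTiter-Glo luminescence, normalized to controls.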
On to `O=C(NCCCn1cccn1)C1CCC(=O)N(Cc2ccccc2F)C1` (configuration not stated), for which the cytotoxicity at 10 µM was -3.75%.

For the compound `CC(O)CNCc1ccccc1C(F)(F)F` (configuration not stated), the cytotoxicity at 10 µM was -3.3%.

Consider `CCC1CCCCN1C(=O)Cn1nc(-c2cc(C)oc2C)cc(N)c1=O` (configuration not stated), for which the cytotoxicity at 10 µM was 2.44%.

As to `CC(=O)N1CCC(c2n[nH]cc2-c2ccnc(N)c2)C1` (configuration not stated), the cytotoxicity at 10 µM was 0.355%.

Consider `Cn1nc(C2CNCCO2)cc1CCOc1cccc(C(F)(F)F)c1` (configuration not stated), for which the cytotoxicity at 10 µM is -1.02%.

With `Nc1nccc(C2CCCN2CCc2ccccc2)n1` (configuration not stated), the cytotoxicity at 10 µM is 3.38%.

With `CCn1cc(S(=O)(=O)NCC2(N3CCOCC3)CCCCC2)c(C)n1`, the cytotoxicity at 10 µM is -27.5%.

Regarding `CN(C)c1ncccc1CN1CCOC(C(=O)Nc2ccccc2)C1` (configuration not stated), the cytotoxicity at 10 µM was -29.7%.

For the compound `Cc1ccc(CN2CC[C@H](O)[C@@H](n3ccc(=O)[nH]c3=O)CC2)cc1`, the cytotoxicity at 10 µM is -22.8%.

Turning to `CC(C)N1CCCC(CCCc2ccccn2)(C(=O)O)C1` (configuration not stated), the cytotoxicity at 10 µM came to 2.6%.

In the case of `O=C(C[S+]([O-])Cc1csc(C2CCCC2)n1)Nc1ccccc1` (configuration not stated), the cytotoxicity at 10 µM is -42.3%.

Take `Cc1ccc(C(=O)N2CCCC(N(C)C(=O)OC(C)(C)C)C2)o1` (configuration not stated): the cytotoxicity at 10 µM was -54%.

As for `CS(=O)(=O)c1cc(C(=O)NS(=O)(=O)Cc2ccc(F)cc2)ccc1Cl`, the cytotoxicity at 10 µM is -3.38%.

As to `O=C(c1ccccc1F)N(CCCO)S(=O)(=O)c1cccs1`, the cytotoxicity at 10 µM was found to be 4.95%.

On to `CC(C)(C)c1ncc(CNCC2CN(C3CC3)CCO2)s1` (configuration not stated), for which the cytotoxicity at 10 µM amounted to 0.948%.

With `Cc1cc(N(Cc2cccnc2)C2CC2)n2nc(C(F)(F)F)nc2n1`, the cytotoxicity at 10 µM is -1.95%.

Regarding `CC(C)CC(N)C1=NC(=C2N=CN=N2)NO1` (configuration not stated), the cytotoxicity at 10 µM is 10.6%.

Turning to `COc1ccc(C2CCN(Cc3cscn3)CC2)cc1`, the cytotoxicity at 10 µM is -0.243%.

For `CCCNC(=O)CN(C)C1CCN(c2ccc(Cl)cc2)CC1`, the cytotoxicity at 10 µM amounted to 1.41%.

Turning to `CCCN(CCC)C(=O)CN1CCCC1C(=O)N(C)C` (configuration not stated), the cytotoxicity at 10 µM came to 7.42%.

In the case of `COC(=O)C(CNC(=O)Nc1nncs1)Cc1ccc(F)cc1` (configuration not stated), the cytotoxicity at 10 µM is 0.571%.

With `O=C(CN(Cc1cccs1)c1ccc(F)cc1)NC1CCOCC1`, the cytotoxicity at 10 µM was 13.5%.

`N#Cc1ccc(CCC(=O)N2CCC(CN3CCOCC3)CC2)cc1`: the cytotoxicity at 10 µM is -4.97%.

As to `CCn1nc2c(cc1=O)CN(c1nc3ccccc3s1)CC2`, the cytotoxicity at 10 µM stood at 7.5%.

In the case of `CC(C)Cc1noc(CC2CCS(=O)(=O)C2)n1` (configuration not stated), the cytotoxicity at 10 µM amounted to 3.03%.

For `CCSCCC(=O)NCCn1nc2ccccn2c1=O`, the cytotoxicity at 10 µM was -9.53%.

With `CC(C)c1ncc2c(n1)CN(Cc1cccc3c1OCCO3)CC2`, the cytotoxicity at 10 µM was -4.34%.

As to `CCC(CC)c1cc(CNC(=O)N2CCC[C@@H]2CO)on1`, the cytotoxicity at 10 µM was -5.16%.

For the compound `CCC(CC)NC(=O)CN1CCN(C(=O)N(C)C)CC1`, the cytotoxicity at 10 µM is -3.7%.

As for `Cc1nn(C)c(C)c1NC(=O)CNc1cc(C(F)(F)F)ccc1F`, the cytotoxicity at 10 µM came to 13.4%.

For `Cc1nn(C)c(C)c1CCC(=O)OCC(=O)N1CCc2sccc2C1`, the cytotoxicity at 10 µM stood at 0.927%.

On to `Cc1nn(C)c(C)c1C(=O)NCc1cccnc1OC1CCCC1`, for which the cytotoxicity at 10 µM was -0.171%.

Take `Cc1noc(C)c1CC(=O)Nc1ccn(CC(N)=O)n1`: the cytotoxicity at 10 µM was found to be 9.86%.

As to `CCc1nc(CC)n(CC(=O)NCc2ccccc2C)n1`, the cytotoxicity at 10 µM is 15.2%.

On to `CC(c1cccc(Cl)c1)N(C)CCS(=O)(=O)CCC(N)=O` (configuration not stated), for which the cytotoxicity at 10 µM is -45.8%.

In the case of `CC(C)Sc1ccc(C(C)NC(=O)Cn2cccnc2=O)cc1` (configuration not stated), the cytotoxicity at 10 µM worked out at 16.8%.

In the case of `CC(=O)N1CCC2(CC1)CN(CC1CC1)c1ccc(F)cc12`, the cytotoxicity at 10 µM is -113%.

Turning to `CC(=O)N1CCO[C@@H]2CN(S(=O)(=O)C3CC3)CC[C@@H]2C1`, the cytotoxicity at 10 µM is -112%.

Consider `CC(C)Cn1cncc1CNC1CCSC1` (configuration not stated), for which the cytotoxicity at 10 µM was -2.34%.

In the case of `COc1ccccc1CC(=O)N(CCN1CCOCC1)Cc1ccco1`, the cytotoxicity at 10 µM amounted to 2.91%.

Take `COC1CCN(S(=O)(=O)N2C[C@H](c3ccccc3)[C@@H](N)C2)CC1`: the cytotoxicity at 10 µM worked out at 11.8%.

On to `Cc1nc(CN2CCC3(CCCO3)CCC2=O)no1` (configuration not stated), for which the cytotoxicity at 10 µM is -0.452%.

`O=c1c2sccc2ncn1Cc1cc(C2CC2)[nH]n1`: the cytotoxicity at 10 µM amounted to 0.463%.

In the case of `Cc1cc(C)c(C(=O)NC(c2nnc3n2CCNCC3)C(C)C)c(C)c1` (configuration not stated), the cytotoxicity at 10 µM is -7.01%.

Consider `Cc1nn(C)c2nc(N3CCN(Cc4nccn4C)CC3)sc12`, for which the cytotoxicity at 10 µM was -4.66%.

As for `CC(c1ccccn1)N(C)Cc1ccc(-n2ccnc2)cc1` (configuration not stated), the cytotoxicity at 10 µM is -0.452%.

Consider `Cc1cc(N2CCCN(c3nc(C)nc(C)c3C)CC2)ccn1`, for which the cytotoxicity at 10 µM is -13.1%.

Take `Cc1cc(C)cc(CN2CCN(Cc3ccc4nonc4c3)CC2=O)c1`: the cytotoxicity at 10 µM stood at 0.403%.

Consider `COc1ccc2c(C)nc(N3C[C@@H](C)O[C@@H](C)C3)nc2c1`, for which the cytotoxicity at 10 µM is 6.77%.

Turning to `Cn1c(Cn2ncc(N3CCCC3)cc2=O)nc2ccccc21`, the cytotoxicity at 10 µM stood at 5.65%.

For the compound `CN(CCCc1cnn(C)c1)C(=O)C1CCCN(C2CCCC2)C1` (configuration not stated), the cytotoxicity at 10 µM was -7.17%.

Regarding `CCn1nc(C(C)C)cc1C(=O)NCc1nc2ccc(OC)cc2[nH]1`, the cytotoxicity at 10 µM was 4.28%.

For the compound `CCC(CO)N(Cc1ccsc1)Cc1ccccc1C#N` (configuration not stated), the cytotoxicity at 10 µM came out at 9.64%.

On to `CCN(CC)CCc1nc2c([nH]1)CC(c1ccc(Cl)cc1)CNC2=O` (configuration not stated), for which the cytotoxicity at 10 µM was -58.9%.

Regarding `COCC(=O)N(Cc1cccnc1)CC1CCCN(C2CCCCC2)C1` (configuration not stated), the cytotoxicity at 10 µM amounted to 1.72%.

With `O=C(NCc1cccnc1)C1CN(c2cnc3ccccc3n2)CCN1` (configuration not stated), the cytotoxicity at 10 µM is -48.9%.

On to `CC(=O)N[C@@H]1CN(Cc2oc3ccccc3c2C)C[C@H]1c1ccc(C)o1`, for which the cytotoxicity at 10 µM was -12.3%.

With `C/C(=C\c1ccco1)CN(C)C(C)c1ccccn1` (configuration not stated), the cytotoxicity at 10 µM is -3.49%.

For `CN1CC(c2ccccc2)CC12CCN(C(=O)c1ccc(Cl)cc1)CC2` (configuration not stated), the cytotoxicity at 10 µM was -2.72%.

Regarding `CN(CCNc1ncc2c(n1)CCN2c1ccccc1)S(C)(=O)=O`, the cytotoxicity at 10 µM is 0.557%.

Consider `Cc1nc(NC(=O)N2CCCC(N(C)C)C2)nn1C` (configuration not stated), for which the cytotoxicity at 10 µM is -9.4%.

As to `COc1ccccc1OCc1cc(C(=O)N2CCN(C(C)=O)CC2)n[nH]1`, the cytotoxicity at 10 µM was -2.59%.

On to `CC(C)N1CCC(NCc2cccnc2N(C)Cc2ccccc2)CC1`, for which the cytotoxicity at 10 µM stood at 21%.

With `Cn1cc(CCNCc2cc(Br)c3c(c2)OCO3)cn1`, the cytotoxicity at 10 µM was -18%.

Regarding `CC1c2ncc(COCc3ccccn3)n2CCN1C1CCCC1` (configuration not stated), the cytotoxicity at 10 µM worked out at 12.8%.

In the case of `Cc1ccc2c(n1)N(CCn1cccn1)CCN(C(=O)NC1CC1)C2`, the cytotoxicity at 10 µM was -4.58%.

As for `O=C([C@H]1CN(Cc2ccncc2)C[C@H]2OCC[C@@H]12)N1CCCCO1`, the cytotoxicity at 10 µM is 9.01%.

With `CO[C@@H]1CCN(c2nnc(C)s2)C[C@@H]1Cc1ccccc1`, the cytotoxicity at 10 µM stood at 10.5%.

For `O=C(c1ccncc1)N1CCOC2(COCCN(c3cncnc3)C2)C1` (configuration not stated), the cytotoxicity at 10 µM worked out at 8.58%.

For the compound `Cc1cc(S(=O)(=O)NC(C)(C)CN)c(F)cc1F`, the cytotoxicity at 10 µM worked out at 4.87%.

For `Cc1cc(F)c(S(=O)(=O)NCC(C)(C)N)cc1F`, the cytotoxicity at 10 µM was 6.65%.

Consider `Cn1cccc1C(=O)N1CCC2(CCN(C(=O)c3cccnc3)C2)CC1`, for which the cytotoxicity at 10 µM is -102%.

The values above are taken from ChEMBL document CHEMBL4513216, “Probing the Open Global Health Chemical Diversity Library for Multistage-Active Starting Points for Next-Generation Antimalarials” (ACS Infect Dis, 2020).
